Results: ChEMBL document CHEMBL1124779, “Synthesis and antitumor activity of 1-[[(dialkylamino)alkyl]amino]-4-methyl-5H-pyrido[4,3-b]benzo[e]- and -benzo[g])indoles. A new class of antineoplastic agents” (1990)
Converted amounts (≈) assume the structure as drawn. “And” between values parts separate entries of the source, which are not always exact repeats. Equal entries are not always repeated.

What was measured:
[1] = system: P388; experiment: (§1) In vitro cytotoxicity was determined against P388 leukemia cells; format: functional; details: Mus musculus, read-out: ID50 (the source's name)
Summary of the method: (§2)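 P388 cells in exponential growth, RPMI 1640 with 2 mM glutamine, 10 μM 2-mercaptoethanol and 10% FCS, 5% CO2, 37 °C. Cells at 10^5 cells/mL. Drugs in distilled water added on day 0. Cells counted by Coulter counter after 96 h. ID50 (μg/mL, 50% inhibition of proliferation) estimated by regression of concentration/response data.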

[2] = system: P388; experiment: In vivo T/C (survival time treated/survival time control x 100) was determined against P388 leukemia cells at 20 mg/Kg; format: functional, Mus musculus
Summary of the method: (§3)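 B6D2 F1 mice, at least five per group, were inoculated ip on day 0 with 10^6 viable P388 cells (25 mL/kg). Compounds were dissolved in distilled water and given ip (25 mL/kg) daily on days 1–4. Mortality was checked daily, with necropsy of dead animals. T/C×100 was median survival, treated versus control. Survivors beyond 50 days counted as cured and were excluded from the median.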

[3] = Tested for cytotoxicity in the multiple tumor disk diffusion soft agar assay at the dose of 15 ug/disk against solid tumor C38; U = 32 uM; format: functional, Mus musculus
Summary of the method: (§4)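 Soft agar disk diffusion: bottom layer 0.8% noble agar, top layer 0.47% noble agar, both in 1:1 CMRL-Fischer medium with 11% horse serum. Top layer seeded with 5×10^3 L1210 cells or 10^6 solid tumor cells (C38, PO3). Drug applied on a dried 6-mm filter-paper disk. Incubation 7-11 days. Inhibition zone measured by inverted microscope, in units (1 unit = 30 μm).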

[4] = system: L1210; experiment: Tested for cytotoxicity in the multiple tumor disk diffusion soft agar assay at the dose of 15 ug/disk against leukemia L1210; U = 32 uM; format: functional, Mus musculus; summary of the method: as §4
[5] = Cytotoxicity in the multiple tumor disk diffusion soft agar assay at the dose of 15 ug/disk against solid tumor PO3; format: functional, Mus musculus; summary of the method: as §4
[6] = Tested for mean number of metastases of treated /control animals x 100 (% T/C) for murine solid tumor model 3LL advanced stage that is intramuscularly implanted by the intravenous treatment at the dose of 10 mg/kg in 7-10 schedule; details: Mus musculus
[7] = Tested for medium tumor weight of treated /control animals x 100 (% T/C) for murine solid tumor model C26 early stage that is subcutaneously implanted by the intravenous treatment at the dose of 10 mg/kg in 1-4 schedule; format: functional, Mus musculus
Summary of the method: (§5)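 sc implant of 1 mm³ tumor fragment. MA 16/C in C3H mice, B16 in C57BL/6 mice, C26 in CD2F1 mice; 10 per group. iv dosing on days 1-4 at 10 mL/kg. Mice weighed daily. Killed day 14 (C26) or day 15 (MA 16/C, B16) and tumors weighed. T/C×100 from median tumor weight, treated vs control. Body weight change taken from day 1 to 7.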

[8] = Tested for the change in body weight between day 1 and 7 for murine solid tumor model C26 early stage that is subcutaneously implanted by the intravenous treatment at the dose of 10 mg/kg in 1-4 schedule; format: functional, Mus musculus; summary of the method: as §5
[9] = system: L1210; experiment: In vivo T/C (survival time treated/survival time control x 100) was determined against L1210 leukemia cells at 10 mg/Kg; format: functional, Mus musculus
Summary of the method: (§6)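 B6D2 F1 mice, at least five per group, were inoculated ip on day 0 with 10^5 viable L1210 cells (25 mL/kg). Compounds were dissolved in distilled water and given ip (25 mL/kg) on days 1–4. Deaths were checked daily, with necropsy to separate tumor from toxic death. T/C×100 was median survival of treated over controls. Mice surviving over 50 days counted as cured and were excluded from the median.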

[10] = Tested for the change in body weight between day 1 and 14 for murine solid tumor model 3LL advanced stage that is intramuscularly implanted by the intravenous treatment at the dose of 10 mg/kg in 7-10 schedule; details: Mus musculus
[11] = Tested for the change in body weight between day 1 and 7 for murine solid tumor model B16 early stage that is subcutaneously implanted by the intravenous treatment at the dose of 10 mg/kg in 1-4 schedule; format: functional; details: Mus musculus, dose 5 mg/kg, in the assay text read “5 mg/kg” for “10 mg/kg”; summary of the method: as §5
[12] = system: Mus musculus; experiment: In vivo total number of survivors was determined against L1210 Leukemia cells out of 8 mouse at 50 day; format: functional, Leukemia cell; summary of the method: as §6
[13] = Tested for the change in body weight between day 1 and 7 for murine solid tumor model 3LL early stage that is subcutaneously implanted by the intravenous treatment at the dose of 5 mg/kg in 1-4 schedule; format: functional, Mus musculus
[14] = system: P388; experiment: In vivo T/C (survival time treated/survival time control x 100) was determined against P388 leukemia cells at 5.0 mg/Kg; format: functional, Mus musculus; summary of the method: as §3
[15] = Tested for medium tumor weight of treated /control animals x 100 (% T/C) for murine solid tumor model MA 16/C early stage that is subcutaneously implanted by the intravenous treatment at the dose of 10 mg/kg in 1-4 schedule; format: functional, Mus musculus; summary of the method: as §5
[16] = Tested for medium tumor weight of treated /control animals x 100 (% T/C) for murine solid tumor model B16 early stage that is subcutaneously implanted by the intravenous treatment at the dose of 5 mg/kg in 1-4 schedule; format: functional, Mus musculus; summary of the method: as §5
[17] = system: L1210; experiment: Cytotoxicity in the multiple tumor disk diffusion soft agar assay at the dose of 15 ug/disk against leukemia L1210; format: functional, Mus musculus; summary of the method: as §4
[18] = Tested for cytotoxicity in the multiple tumor disk diffusion soft agar assay at the dose of 15 ug/disk against solid tumor C38; format: functional, Mus musculus; summary of the method: as §4
[19] = system: P388; experiment: In vivo T/C (survival time treated/survival time control x 100) was determined against P388 leukemia cells at 10 mg/Kg; format: functional, Mus musculus; summary of the method: as §3
[20] = Tested for medium tumor weight of treated /control animals x 100 (% T/C) for murine solid tumor model 3LL early stage that is subcutaneously implanted by the intravenous treatment at the dose of 10 mg/kg in 1-4 schedule; format: functional, Mus musculus
[21] = Tested for the change in body weight between day1 and 7 for murine solid tumor model MA 16/C early stage that is subcutaneously implanted by the intravenous treatment; format: functional, Mus musculus
Summary of the method: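 Mice given sc 1 mm³ tumor fragment: C26 in CD2F1 mice, MA 16/C in C3H mice (tumors passaged in strain of origin), 10 per group. Drug given iv days 1–4 at 10 mL/kg. Animals weighed daily and watched for toxicity. Body-weight change taken from day 1 to day 7. Killed day 14 (C26) or 15 (MA 16/C).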

[22] = Tested for the change in body weight between day 1 and 7 for murine solid tumor model 3LL early stage that is subcutaneously implanted by the intravenous treatment at the dose of 20 mg/kg in 1-4 schedule; format: functional, Mus musculus
[23] = organism: Mus musculus; experiment: as §1; format: functional; details: read-out: ID50 (the source's name); summary of the method: as §2
[24] = Cytotoxicity in the multiple tumor disk diffusion soft agar assay at the dose of 15 ug/disk against solid tumor C38.; format: functional, Mus musculus; summary of the method: as §4
[25] = system: Mus musculus; experiment: In vivo total number of survivors was determined against P388 leukemia cells out of 5 mouse at 50 day; format: functional; summary of the method: as §3
[26] = Tested for mean number of metastases in treated/control animals x 100 (% T/C) for murine solid tumor model 3LL early stage that is intramuscularly implanted by the intravenous treatment at the dose of 20 mg/kg in 1-4 schedule; details: Mus musculus
[27] = system: L1210; experiment: Tested for cytotoxicity in the multiple tumor disk diffusion soft agar assay at the dose of 15 ug/disk against leukemia L1210; range is 0-450; format: functional, Mus musculus; summary of the method: as §4
[28] = system: L1210; experiment: In vivo T/C (survival time treated/survival time control x 100) was determined against L1210 leukemia cells at 20 mg/Kg; format: functional, Mus musculus; summary of the method: as §6
[29] = Tested for cytotoxicity in the multiple tumor disk diffusion soft agar assay at the dose of 15 ug/disk against solid tumor PO3; range is 350-450; format: functional, Mus musculus; summary of the method: as §4
[30] = Tested for cytotoxicity in the multiple tumor disk diffusion soft agar assay at the dose of 15 ug/disk against solid tumor C38; range is 550-600; format: functional, Mus musculus; summary of the method: as §4
[31] = system: L1210; experiment: Tested for cytotoxicity in the multiple tumor disk diffusion soft agar assay at the dose of 15 ug/disk against leukemia L1210; range is 420-490; format: functional, Mus musculus; summary of the method: as §4
[32] = system: P388; experiment: In vivo T/C (survival time treated/survival time control x 100) was determined against P388 leukemia cells at 40 mg/Kg; format: functional, Mus musculus; summary of the method: as §3
[33] = system: L1210; experiment: Tested for cytotoxicity in the multiple tumor disk diffusion soft agar assay at the dose of 15 ug/disk against leukemia L1210; format: functional, Mus musculus; summary of the method: as §4
[34] = system: L1210; experiment: Tested for cytotoxicity in the multiple tumor disk diffusion soft agar assay at the dose of 15 ug/disk against leukemia L1210; range is 300-375; format: functional, Mus musculus; summary of the method: as §4
[35] = Tested for cytotoxicity in the multiple tumor disk diffusion soft agar assay at the dose of 15 ug/disk against solid tumor PO3; format: functional, Mus musculus; summary of the method: as §4

Compound	IC50 [1]	T/C x100 [2]	Cytotoxicity [5]	Cytotoxicity [17]	Cytotoxicity [18]	T/C x100 [19]	Cytotoxicity [24]	also measured
Cc1cnc(NCCCN(C)C)c2c3ccc4c(O)cccc4c3n(C)c12	0.025 µg/mL (≈ 0.069 µM)	135	–	–	–	–	–	Cytotoxicity [3]: 900 U; Cytotoxicity [4]: 675 U
Cc1cnc(NCCCN(C)C)c2c1[nH]c1ccc3cc(O)ccc3c12 [INTOPLICINE]	0.025 µg/mL (≈ 0.0717 µM)	–	850 U	375 U	700 U	270	–	T/C [6]: 34%; T/C [7]: 0%; Change in weight [8]: -1.9 g; T/C x100 [9]: 143; Change in weight [10]: -2.8 g; Change in weight [11]: -1.1 g; Survivors [12]: 5; Change in weight [13]: -2.1 g; T/C x100 [14]: 182; T/C [15]: 2%; T/C [16]: 28%; T/C [20]: 0%; Change in weight [21]: -1.7 g
Cc1c[nH]c(NCC(C)CN(C)C)c2c3c(ccc4cc(O)ccc43)nc1-2 (stereo not given)	–	213	850 U	300 U	–	–	675 U	Change in weight [22]: -1.7 g; IC50 [23]: 0.1 µg/mL (≈ 0.276 µM); Survivors [25]: 3; Survivors [12]: 2; T/C [26]: 0%
Cc1cnc(NCCCN(C)C)c2c3c4ccc(O)cc4ccc3n(C)c12	0.015 µg/mL (≈ 0.0414 µM)	243	–	350 U	–	–	750 U	Survivors [25]: 1; Cytotoxicity [27]: 0 U; T/C x100 [28]: 127; Cytotoxicity [29]: 350 U
Cc1c[nH]c(NCCCN(C)C)c2c3ccc4ccccc4c3nc1-2	0.375 µg/mL (≈ 1.13 µM)	–	310 U	500 U	–	115	–	Cytotoxicity [30]: 550 U; Cytotoxicity [31]: 420 U
CCN(CC)CCCNc1[nH]cc(C)c2nc3c(ccc4cc(OC)ccc43)c1-2	0.5 µg/mL (≈ 1.28 µM)	–	200 U	200 U	–	–	285 U	T/C x100 [32]: 131; Cytotoxicity [33]: 325 U
CCN(CC)CCCNc1[nH]cc(C)c2nc3c(ccc4ccccc43)c1-2	0.75 µg/mL (≈ 2.08 µM)	–	200 U	500 U	–	102	460 U	Cytotoxicity [34]: 300 U
Cc1cnc(NCCCN(C)C)c2c1[nH]c1ccc3ccccc3c12	0.1 µg/mL (≈ 0.301 µM)	–	–	–	675 U	–	–	Cytotoxicity [33]: 550 U
COc1ccc2c(ccc3[nH]c4c(C)cnc(NCCCN(C)C)c4c32)c1	0.75 µg/mL (≈ 2.07 µM)	–	–	750 U and 350 U	800 U and 450 U	–	–	Cytotoxicity [35]: 630 U and 300 U; T/C x100 [28]: 127
